# Bioassay records as filed in PubChem BioAssay.
# GPR7 antagonist = blocks human GPR7 receptor signaling; P48145; GPR7-expressing cells, fluorescence antagonist assay; inhibition, % at 4.4 µM; 290,000 compounds, 1.1% hits; AID 1861; in the data active = inhibition above about 16%, passing the limit was not always enough;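 note: cells stimulated with the agonist NPW; 0% = agonist with vehicle and 100% = vehicle without agonist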
# OX1R antag-1 = OX1R (human) antagonism. OX1R-expressing cells, FRET antagonist read-out. inhibition, % at 6.6 µM. 330,000 compounds, 1.8% hits; in the data active = inhibition mostly above about 38%, no sharp cut-off; inactive = mostly below about 40%;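 note: 0% = agonist challenge alone and 100% = reference antagonist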
# GalR3 antagonist = blocks the human galanin receptor 3; 360,000 compounds, 0.44% hits; O60755; inhibition, % at 3 µM; HEK293 GalR3-CNG cAMP membrane potential fluorescence; galR3 body fused to GalR1 C-terminus;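 active = inhibition above the screen-wide average plus 3 SD, cut at about 13% in these data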;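 note: forskolin and galanin both at EC90 stimulate the cells; cAMP rise reported by CNG channel membrane potential dye signal; 0% = forskolin plus galanin with DMSO and 100% = forskolin alone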
# Target sequence (O60755 1-299 limits assumed): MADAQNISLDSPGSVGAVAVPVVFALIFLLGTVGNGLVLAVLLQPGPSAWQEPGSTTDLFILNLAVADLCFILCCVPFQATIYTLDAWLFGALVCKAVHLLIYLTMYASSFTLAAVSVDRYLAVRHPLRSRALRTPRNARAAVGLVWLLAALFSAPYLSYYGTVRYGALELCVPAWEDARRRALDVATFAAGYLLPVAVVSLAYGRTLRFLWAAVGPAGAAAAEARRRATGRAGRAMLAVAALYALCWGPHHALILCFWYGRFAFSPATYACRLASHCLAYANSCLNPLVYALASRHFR
# CHO parental Ca = counter-screen for OX1R antagonists: effect in parental CHO cells | 330,000 compounds, 0.63% hits | inhibition, % at 5.6 µM | parental CHO-K1, ATP-induced calcium, Fluo-8 fluorescence;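 active = inhibition above that plate's mean sample inhibition plus 3 SD, cut at about 26% in these data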;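 note: 0% = ATP-challenged DMSO wells and 100% = DMSO wells without ATP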
#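 test system = CHO parental line | reagent = ATP stimulus | measured by = intracellular calcium via Fluo-8 no-wash fluorescent dye | control set = ATP and no-ATP DMSO wells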
# OX1R antag-2 = blocks the human orexin 1 receptor. O43613. inhibition, % at 5 µM. AID 434989. 330,000 compounds, 0.43% hits. CHO/OX1R cells, Fluo-8 calcium fluorescence, orexin A;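 active = inhibition above its plate's threshold, mean inhibition of all tested compounds on the plate plus 3 SD, cut at about 37% in these data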;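 note: 0% = orexin A challenge wells and 100% = SB-334867-A antagonist wells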
# GalR3 conf = confirmation of human galanin receptor 3 antagonists | 1,600 compounds, 59% hits | shares compounds with GalR3 antagonist | HEK293 GalR3 CNG cAMP biosensor, membrane potential fluorescence; galR3 fused to GalR1 carboxy tail; challenged with forskolin and galanin at EC90 | inhibition, % at 3 µM;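 active = inhibition above the primary screen's cutoff, the mean inhibition of all screened compounds plus 3 SD, cut at about 13% in these data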;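 note: 0% = forskolin plus galanin and 100% = forskolin alone with DMSO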
# CNG parental = parental cell agonism counter-screen for GalR3 antagonists. shares compounds with GalR3 antagonist. HEK293-CNG parental cells, cAMP membrane potential fluorescence; normalised: DMSO wells 0%, forskolin wells 100%. activation, % at 3 µM. 1,600 compounds, 10% hits; in the data active = activation above about 1.3%
# Numbers without * were called inactive; · = no result given. This is a sample that favours compounds with a hit; in the whole collection about 3.1% have one here.
SMILES,GPR7 antagonist,OX1R antag-1,GalR3 antagonist,CHO parental Ca,OX1R antag-2,GalR3 conf,CNG parental
Cc1ccc(S(=O)(=O)N(C)Cc2ccc(C(=O)N/N=C/c3ccc(OC(F)F)cc3OC(F)F)cc2)cc1,5.2,6.3,80.3*,5.9,-0.5,28.2*,-0.3
CCOc1cccc(C=NNC(=O)C(=O)Nc2cccc(C(F)(F)F)c2)c1O,·,·,-6.2,·,·,·,·
COc1cc(-n2c(C)nc3ncn(-c4ccccc4)c3c2=O)cc(OC)c1OC,·,·,-3.7,·,·,·,·
CC(C)(CNC(=O)/C=C/c1ccc(F)cc1)CNC(=O)/C=C/c1ccc(F)cc1,7.0,22.3,31.1*,-8.6,7.1,15.1*,-0.5
COC(=O)C1=C[C@@H](C(=O)OC)[C@@H]2C3=C(C(=O)[C@]2(CC(C)C)NC(=O)c2ccccc2)[C@H](C)n2c(=O)n(-c4ccccc4)c(=O)n2[C@@H]3C1,·,25.0,13.5*,-18.7,-22.3,1.8,0.0
CCOC(=O)c1nn(-c2ccc(Cl)cc2)c2nc(CC)c(C#N)c(=O)n12,-9.9,13.5,-6.7,-16.4,-29.8,·,·
C[C@@H]1CN([C@@H](C)CO)C(=O)CCCn2nncc2CO[C@H]1CN(C)S(=O)(=O)c1ccc(-c2ccccc2)cc1,·,·,13.0*,·,·,45.4*,0.1
O=C(Nc1cccc(Br)c1)c1ccc(CN2CCc3ccccc3C2)cc1,35.9,-1.2,84.7*,-10.7,-22.9,107.2*,-0.3
CCN(CC)S(=O)(=O)c1ccc(N2CCOCC2)c(NC(=O)c2ccccc2)c1,-3.5,3.1,-0.6,-16.2,-24.5,·,·
CCCCc1c(C)nc(Nc2ccc(OC)cc2)[nH]c1=O,-1.6,-1.7,27.8*,-0.2,-13.2,-1.6,0.0
COC(=O)C1=C(C)N(C)C(=NCc2cc(OC)c(OC)c(OC)c2)NC1c1ccc(C(F)(F)F)cc1 (stereo not drawn),·,·,-3.0,·,·,·,·
Nc1nc(Cl)nc2c1ncn2[C@H]1C[C@H](O)[C@@H](CO)O1,-13.0,11.8,49.3*,-3.6,-5.2,56.9*,1.3*
Cc1nnsc1C(=O)NC1CCCc2c1cnn2-c1ccc(C(C)(C)C)cc1 (stereo not drawn),14.6,27.7,108.2*,41.0*,12.2,110.8*,0.1
COc1ccccc1S(=O)(=O)N[C@@H]1CC[C@@H](CCn2cc(C3CC3)nn2)O[C@@H]1CO,·,·,-7.8,·,·,·,·
C=CCn1c(SCc2c(C)noc2C)nc2cc(C(=O)O)ccc2c1=O,14.2,19.8,-8.0,-1.5,-6.9,·,·
Cc1cn([C@H]2C[C@H](O)[C@@H](CCC(=O)NCCc3ccc4ccccc4c3)O2)c(=O)[nH]c1=O,·,·,-5.5,·,·,·,·
CCCCNC(=O)COC(=O)c1ccccc1F,-8.0,2.6,18.6*,-10.5,-6.9,2.2,0.0
COc1ccc(C#Cc2ccc3c(c2)c(=O)c2ccccc2n3C)cc1,-6.8,13.1,-5.3,-13.4,-16.3,·,·
Cc1ccc(NC(=S)Nc2ccc(OC(F)F)c(Cl)c2)cc1Cl,-12.9,11.8,5.2,21.0,-3.7,·,·
COc1ccc(NS(=O)(=O)c2ccc(NC(=O)c3ccc(CN4CCOCC4)cc3)cc2)cc1,23.8*,19.1,88.7*,6.1,10.8,118.2*,-1.0
Cc1ccc(-n2[nH]c(C)c(C=Nc3ccc(Br)cn3)c2=O)cc1,-13.3,19.9,-2.5,6.3,-12.2,·,·
O=C(CSc1nc2ccccc2o1)Nc1ccccc1N1CCOCC1,3.5,55.4,-0.9,-7.2,-4.8,·,·
Cc1ccc(S(=O)(=O)N2[C@@H](c3cccc(Cl)c3)C(C(=O)OC(C)(C)C)=CC[C@H]2c2ccc(C(C)C)cc2)cc1,·,·,-6.8,·,·,·,·
Cc1occc1-c1nnc(SCCNCCO)o1,-1.0,18.8,14.9*,-5.8,0.5,4.8,-0.4
CCCCC1Cc2[nH]c(=S)[nH]c(=O)c2C(c2ccc(Cl)cc2)O1 (stereo not drawn),·,·,-7.2,·,·,·,·
Cc1cc2nc(C3CCCN(C(=S)Nc4ccccc4C)C3)[nH]c2cc1C (stereo not drawn),-5.6,16.3,-6.5,-16.6,0.6,·,·
COc1ccc(C2c3cc(OC)c(OC)cc3CC3C(=O)OCC32)cc1OC (stereo not drawn),·,·,62.0*,·,·,65.1*,0.0
O=C(Nc1nc(-c2ccc(Cl)cc2Cl)cs1)c1ccc(OCC2CCCO2)cc1 (stereo not drawn),-15.5,12.2,92.5*,-14.1,-20.7,109.3*,-0.6
COc1ccc(CN2CCC(C(=O)Nc3ccc(Oc4ccccc4)nc3)CC2)cc1F,2.4,30.0,62.4*,-17.1,-13.9,101.2*,0.1
N#Cc1c(N)nc(SCc2ccncc2)c(C#N)c1-c1cccs1,-10.8,10.1,75.3*,7.2,7.9,91.0*,0.7
